Source: ChEMBL document CHEMBL3600329, “Synthesis, biological profiling and mechanistic studies of 4-aminoquinoline-based heterodimeric compounds with dual trypanocidal-antiplasmodial activity” (Bioorg Med Chem, 2015)

What was measured:
[1] = Selectivity index, ratio of IC50 for rat L6 cells to IC50 for chloroquine-resistant Plasmodium falciparum K1; format: toxicity, cell-based; conditions: read-out: Ratio IC50
Procedure, shortened: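 IC50 ratio, L6 over P. falciparum K1. L6 cells seeded at 1×10^4 mL⁻¹ with compound, 6 days at 37 °C, resazurin added, fluorescence after 8 h. Parasites in A+ erythrocytes (2.5% haematocrit, 1% parasitaemia) with twofold dilutions, 48 h at 37 °C in low-oxygen gas; growth read by LDH activity at 550 nm.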

Trypanosoma brucei = experiment: Trypanocidal activity against bloodstream form of Trypanosoma brucei 221 assessed as inhibition of parasite growth at pH 7.4 after 48 hrs by Spectramax plate reader analysis; format: functional, organism-based; conditions: Trypanosoma brucei, 221, 48 h
Procedure, shortened: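 Bloodstream-form T. brucei strain 221 grown at 37 °C in modified Iscove's medium; log-phase cells diluted to 0.25 × 10^5 mL⁻¹, exposed to a range of compound concentrations in triplicate at 37 °C. Resazurin added after 48 h, read after a further 16 h. IC50 and IC90 = concentrations inhibiting growth 50% and 90%; mean of triplicate experiments ± SEM.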

[2] = Selectivity index, ratio of IC50 for rat L6 cells to IC50 for bloodstream form of Trypanosoma brucei 221; format: toxicity, cell-based; conditions: read-out: Ratio IC50
Procedure, shortened: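 IC50 ratio, L6 over T. brucei. L6 cells seeded at 1×10^4 mL⁻¹ with compound, 6 days at 37 °C, then resazurin, 8 h more, fluorescence read. Log-phase bloodstream T. brucei 221 in modified Iscove's medium at 0.25 × 105 mL⁻¹, compound range in triplicate, 37 °C; resazurin at 48 h, read after 16 h more.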

Plasmodium falciparum = experiment: Antiplasmodial activity against chloroquine-resistant Plasmodium falciparum K1 infected in human A+ erythrocytes assessed as inhibition of parasite growth after 48 hrs by LDH assay; format: functional, organism-based; conditions: K1, 48 h
Procedure, shortened: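 Ring-stage cultures in human A+ erythrocytes (RPMI 1640, A+ serum, D-glucose), 2.5% haematocrit, 1% parasitaemia; twofold serial dilutions in duplicate, DMSO ≤0.5% final. 48 h at 37 °C under 93% N2/3% O2/4% CO2. Growth read as lactate dehydrogenase activity (APAD, lactate, diaphorase, NBT; 550 nm); % inhibition vs controls; IC50 by linear regression; mean of triplicate experiments.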

L6 = experiment: Cytotoxicity against rat L6 cells assessed as inhibition of cell growth after 6 days by Spectramax fluorescence plate reader analysis; format: cell-based; conditions: L6, 144 h
Procedure, shortened: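 L6 rat skeletal myoblasts seeded at 1×10^4 mL⁻¹ in growth medium containing a range of compound concentrations, incubated 6 days at 37 °C; resazurin added, fluorescence read after a further 8 h. IC50 = concentration inhibiting growth by 50%; mean of triplicate experiments ± SEM.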

[3] = Permeability by PAMPA-BBB assay; format: ADME; conditions: read-out: Peff
Procedure, shortened: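 Parallel artificial membrane permeation through porcine brain lipid extract, using PBS:EtOH 70:30; effective permeability Pe reported as mean ± SD of three independent experiments.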

Acetylcholinesterase = Acetylcholinesterase (Homo sapiens, UniProt P22303); experiment: Inhibition of human recombinant AChE using acetylthiocholine iodide as substrate preincubated with enzyme for 20 mins prior to substrate addition by Ellman's method
Sequence of Acetylcholinesterase (P22303 whole entry): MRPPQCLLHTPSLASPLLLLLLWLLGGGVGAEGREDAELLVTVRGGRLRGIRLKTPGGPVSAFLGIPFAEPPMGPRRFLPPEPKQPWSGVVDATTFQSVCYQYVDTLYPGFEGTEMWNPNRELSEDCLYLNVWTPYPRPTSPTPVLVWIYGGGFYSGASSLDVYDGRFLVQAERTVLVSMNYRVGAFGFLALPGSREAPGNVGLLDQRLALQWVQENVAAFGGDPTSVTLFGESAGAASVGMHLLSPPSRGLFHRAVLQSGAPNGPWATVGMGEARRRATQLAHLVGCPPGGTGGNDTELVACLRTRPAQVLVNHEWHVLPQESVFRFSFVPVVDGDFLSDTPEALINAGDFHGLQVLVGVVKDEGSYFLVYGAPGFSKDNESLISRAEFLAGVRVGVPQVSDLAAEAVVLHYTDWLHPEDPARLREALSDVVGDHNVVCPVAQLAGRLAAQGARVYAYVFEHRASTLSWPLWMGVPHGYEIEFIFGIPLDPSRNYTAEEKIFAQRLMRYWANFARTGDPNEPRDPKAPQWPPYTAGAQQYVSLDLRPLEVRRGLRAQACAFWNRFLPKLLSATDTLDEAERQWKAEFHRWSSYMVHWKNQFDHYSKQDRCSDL
Procedure, shortened: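 Ellman assay in 0.1 M phosphate buffer pH 8.0 with hAChE 0.02 u/mL and 333 µM DTNB. At least 10 inhibitor concentrations, in duplicate, preincubated 20 min at 37 °C. Then 450 µM acetylthiocholine iodide, 5 min at 37 °C; absorbance at 414 nm against an uninhibited sample. IC50 by non-linear regression; mean ± S.E.M. of at least 4 experiments.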

Row | Structure (SMILES) | selectivity ratio [1] | IC50 (Trypanosoma brucei) [nM] | IC90 (Trypanosoma brucei) [nM] | selectivity ratio [2] | IC50 (Plasmodium falciparum) [nM] | IC50 (L6) [nM] | Papp [3] [×10⁻⁶ cm/s] | IC50 (Acetylcholinesterase) [nM]
1 | CC1=CC2Cc3nc4cc(Cl)ccc4c(NCCCN(C)CCCNc4c5c(nc6ccccc46)CCCC5)c3C(C1)C2 (stereo not drawn) | < 2.3 | 320 | 450 | < 3.1 | 430 | < 1000 | – | –
2 | CCC1=CC2Cc3nc4cc(Cl)ccc4c(NCCN4CCC(CC5Cc6cc(OC)c(OC)cc6C5)CC4)c3C(C1)C2 (stereo not drawn) | < 0.5 | 290 | 700 | 12 | > 7140 | 3550 | – | –
3 | CC1=CC2Cc3nc4cc(Cl)ccc4c(NCCCCCCCCCCNc4c5c(nc6ccccc46)CCCC5)c3C(C1)C2 (stereo not drawn) | – | 140 | 480 | 12 | – | 1670 | – | –
4 | CC1=CC2Cc3nc4cc(Cl)ccc4c(NCCCCCCCCCCCCNc4c5c(nc6cc(Cl)ccc46)CCCC5)c3C(C1)C2 (stereo not drawn) | < 0.85 | 590 | 770 | 9.5 | > 6600 | 5580 | 16.8 | 3.46
5 | COc1cc2c(cc1OC)C(=O)C(CC1CCN(CCNc3c4c(nc5ccccc35)CCCC4)CC1)C2 (stereo not drawn) | < 0.37 | 410 | 880 | < 7.3 | > 8150 | < 3000 | – | –
6 | CC1=CC2Cc3nc4cc(Cl)ccc4c(NCCCCCCNc4c5c(nc6cc(Cl)ccc46)CCCC5)c3C(C1)C2 (stereo not drawn) | 0.25 | 560 | 790 | 2 | 4400 | 1100 | – | –
7 | COc1cc2c(cc1OC)CC(CC1CCN(CCNc3c4c(nc5cc(Cl)ccc35)CCCC4)CC1)C2 | < 0.31 | 970 | 2390 | 2.5 | > 7720 | 2420 | – | –
8 | CC1=CC2Cc3nc4cc(Cl)ccc4c(NCCCN(C)CCCNc4c5c(nc6cc(Cl)ccc46)CCCC5)c3C(C1)C2 (stereo not drawn) | < 1.9 | 280 | 400 | < 3.6 | 520 | < 1000 | – | –
9 | CC1=CC2Cc3nc4ccccc4c(NCCCCCCCCCCNc4c5c(nc6cc(Cl)ccc46)CCCC5)c3C(C1)C2 (stereo not drawn) | 0.25 | 340 | 430 | 3.3 | 4360 | 1110 | 17.2 | 1.48
10 | CC1=C[C@H]2Cc3nc4cc(Cl)ccc4c(NCCCCCCCNc4c5c(nc6ccccc46)CCCC5)c3[C@@H](C1)C2 | 2.1 | 210 | 420 | 3.5 | 350 | 730 | – | –
11 | COc1cc2c(cc1OC)CC(CC1CCN(CCNc3c4c(nc5cc(Cl)ccc35)CC3C=C(C)CC4C3)CC1)C2 (stereo not drawn) | < 1 | 490 | 1180 | 14 | > 7010 | 6760 | – | –
12 | CC1=C[C@@H]2Cc3nc4cc(Cl)ccc4c(NCCCCCCCNc4c5c(nc6ccccc46)CCCC5)c3[C@H](C1)C2 | < 2.2 | 290 | 490 | < 3.4 | 460 | < 1000 | – | –
13 | CC1=CC2Cc3nc4cc(Cl)ccc4c(NCCCCCCCCCNc4c5c(nc6cc(Cl)ccc46)CCCC5)c3C(C1)C2 (stereo not drawn) | < 5.9 | 240 | 520 | 167 | > 6820 | 40000 | – | –
14 | CC1=CC2Cc3nc4cc(Cl)ccc4c(NCCCCCCCCNc4c5c(nc6cc(Cl)ccc46)CCCC5)c3C(C1)C2 (stereo not drawn) | < 0.14 | 170 | 460 | 5.7 | > 7140 | 970 | – | –
15 | CC1=CC2Cc3nc4cc(Cl)ccc4c(NCCCCCCCNc4c5c(nc6cc(Cl)ccc46)CCCC5)c3C(C1)C2 (stereo not drawn) | < 0.44 | 270 | 430 | < 11 | > 6880 | < 3000 | – | –
16 | CC1=CC2Cc3nc4cc(Cl)ccc4c(NCCCCCCCCCCNc4c5c(nc6cc(Cl)ccc46)CCCC5)c3C(C1)C2 (stereo not drawn) | 1.3 | 170 | 490 | 15 | 2100 | 2630 | – | –
17 | COc1cc2c(cc1OC)C(=O)C(CC1CCN(CCNc3c4c(nc5cc(Cl)ccc35)CCCC4)CC1)C2 (stereo not drawn) | < 0.62 | 300 | 680 | < 10 | 4860 | < 3000 | – | –
18 | COc1cc2c(cc1OC)C(=O)C(CC1CCN(CCCNc3c4c(nc5ccccc35)CCCC4)CC1)C2 (stereo not drawn) | – | 280 | 620 | < 3.6 | – | < 1000 | – | –
19 | COc1cc2c(cc1OC)CC(CC1CCN(CCNc3c4c(nc5ccccc35)CCCC4)CC1)C2 | < 1.2 | 380 | 790 | < 7.9 | 2600 | < 3000 | – | –
20 | CC1=CC2Cc3nc4cc(Cl)ccc4c(NCCCCCCCNc4c5c(nc6ccccc46)CCCC5)c3C(C1)C2 (stereo not drawn) | < 2.1 | 240 | 430 | < 4.2 | 470 | < 1000 | – | –
21 | CCC1=C[C@@H]2Cc3nc4cc(Cl)ccc4c(NCCCN4CCC(CC5Cc6cc(OC)c(OC)cc6C5)CC4)c3[C@H](C1)C2 | 2.7 | 260 | 1330 | 8.3 | 810 | 2150 | – | –
22 | CCC1=C[C@@H]2Cc3nc4cc(Cl)ccc4c(NCCN4CCC(CC5Cc6cc(OC)c(OC)cc6C5)CC4)c3[C@H](C1)C2 | < 0.89 | 290 | 720 | 22 | > 7050 | 6290 | – | –
23 | CC1=CC2Cc3nc4cc(Cl)ccc4c(NCCCCCCNc4c5c(nc6ccccc46)CCCC5)c3C(C1)C2 (stereo not drawn) | 0.39 | 470 | 660 | 2.5 | 2990 | 1170 | – | –
